This is a sample that favours compounds with a hit; in the whole collection about 1.9% have one here.
sPLA2-III inh = Inhibits HGIII-sPLA2 liposome hydrolysis, primary screen | Q9NZ20 | QFRET BODIPY PC-A2 liposome hydrolysis, fluorescence | 370,000 compounds, 0.56% hits | inhibition, % at 12.2 µM;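 active = inhibition above mean plus 3 SD of compounds lying within the high and low control bounds, cut at about 19% in these data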;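 also: 0% = median of test compound wells and 100% = no enzyme DMSO wells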
Arr AP2 block = human beta-arrestin and AP2 interaction inhibition. FITC-arrestin peptide / GST-AP2 beads, flow cytometry; AP2 beta2 appendage carries R879A mutation. inhibition, % at 10 µM. 340,000 compounds, 0.31% hits. AID 504490;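 active = inhibition above a set limit, near 3 SD of compounds lacking own fluorescence, cut at about 54% in these data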;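 also: plate controls were DMSO wells for no effect and 5 µM unlabelled arrestin peptide for full effect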
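System: GST-AP2 R879A glutathione beads. Medium: PBS with 0.05% Tween 20 and 0.1% BSA. Also added: FITC-arrestin peptide, 50 nM. Incubation: 12 min plus 1 h, RT. Measured by: high-throughput flow cytometry of beads, ex 488, em 535 nm. Evaluation: percent drop in bead-associated FITC signal.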
PLC-gamma1 inh = blocks human PLC-gamma1 enzyme activity. AID 720700. 370,000 compounds, 0.84% hits. purified PLC-gamma1, fluorogenic substrate, fluorescence. P19174. inhibition, % at 12.2 µM; in the data active = inhibition above about 9.5%
proCasp3 act = activates human procaspase-3. P42574. recombinant procaspase-3 D3A, Ac-DEVD-pNA absorbance 405 nm. 330,000 compounds, 0.11% hits. activation, % at 8.5 µM;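 active = activation above the mean of all tested compounds plus 3 SD, cut at about 21% in these data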;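 also: 0% = DMSO alone and 100% = DMSO wells spiked with extra 5 µM PC-3 D3A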
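Assay system: Autoprocessing-dead procaspase-3 D3A mutant enzyme; also added: Ac-DEVD-pNA; doses: one concentration, 8.5 µM nominal, 0.8% DMSO; times: 1 h compound preincubation, 2 h substrate hydrolysis at 25 °C; technique: 405 nm absorbance of p-nitroaniline, reads at 0 and 120 min; measure: % activation between DMSO and enzyme-spiked controls; repeats: single replicate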
proCasp7 act = counter-screen: procaspase-7 (human) activation. P55210. recombinant procaspase-7, Ac-DEVD-pNA absorbance 405 nm; D23A/D198A/D206A triple mutant, cannot self-cleave; scale: DMSO 0, 5 µM enzyme 100. activation, % at 8.5 µM. 330,000 compounds, 0.093% hits. AID 463210;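 active = percent activation above the screen-wide mean plus 3 SD, cut at about 25% in these data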
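buffer or medium = Zinc-free HEPES/NaCl buffer, pH 7.4 | material = Procaspase-7 triple mutant (PC-7 D3A) | input = 2 µM procaspase-7 mutant as dispensed | signal = Epi-absorbance of released pNA at 405 nm, two timepoints | timing = 1 h preincubation, 2 h reaction | replicates = singlicate compound testing | evaluation = % activation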
PLCb3 inh = blocks human PLC-beta3 enzyme activity. Q01970. Purified PLC-beta3, fluorogenic substrate, fluorescence. inhibition, % at 12.2 µM. 370,000 compounds, 0.18% hits. AID 720704;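 also: 0% = median of compound wells on plate and 100% = full blocker control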
Arr AP2 CP1 = human beta-arrestin and AP2 interaction inhibition, cherry pick. GST-AP2 beads, FITC arrestin peptide binding, flow cytometry; GST-fused beta2-adaptin appendage, R879A mutant. inhibition, % at 10 µM. 1,300 compounds, 2% hits. AID 504908. shares compounds with Arr AP2 block;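 active = inhibition above a set limit, roughly 3 SD of non-fluorescent compound noise, cut at about 38% in these data; inactive = inhibition at or below that limit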;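 also: loss of bead fluorescence from 50 nM FITC arrestin peptide bound to appendage; 0% = negative control wells and 100% = excess unlabelled arrestin peptide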
GST GSH counter = counter-screen for beta-arrestin AP2 inhibitors: GST-GSH bead binding; AID 588338; shares compounds with Arr AP2 block; inhibition, % at 10 µM; 1,300 compounds, 2% hits; GST-fluorescein binding to GSH beads, fluorescence;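 active = inhibition above 50%, about 3 SD of the inhibition seen with non-fluorescent compounds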;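 also: fluorescein maleimide labelled GST captured on 4 micron glutathione beads; higher means more loss of bead fluorescence from quenching or blocked binding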
PLCgamma1 ctr = PLC-gamma1 inhibition, counter-screen for PLC-beta3 hits; shares compounds with PLC-gamma1 inh; purified PLC-gamma1, fluorogenic substrate, fluorescence; inhibition, % at 12.3 µM; 3,300 compounds, 3.1% hits; in the data active = inhibition above about 9.5%
PLCbeta3 conf = human PLC-beta3 inhibition, confirmation | purified PLC-beta3, fluorogenic substrate fluorescence | inhibition, % at 12.3 µM | AID 743261 | shares compounds with PLC-gamma1 inh | 3,300 compounds, 1% hits
hGIII sPLA2 conf = human GIII-sPLA2 inhibition, confirmation; shares compounds with sPLA2-III inh; recombinant hGIII-sPLA2, BODIPY PC-A2 QFRET fluorescence; inhibition, % at 12.2 µM; 2,000 compounds, 34% hits;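 active = mean inhibition across triplicates above the hit cutoff set in the earlier primary screen, cut at about 19% in these data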;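 also: 0% = enzyme with DMSO and 100% = DMSO wells lacking enzyme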
535nm interf = 535nm fluorescence interference, HGIII-sPLA2 counter-screen | shares compounds with sPLA2-III inh | BODIPY FL product fluorescence interference, QFRET | inhibition, % at 12.2 µM | 2,000 compounds, 8.5% hits;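 active = average inhibition above the solvent-only control mean plus 3 SD, cut at about 6% in these data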;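 also: 0% = DMSO with substrate plus product and 100% = DMSO with substrate alone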
535nm interf DR = interferes with 535nm fluorescence in dose response counter-screen; IC50, µM; BODIPY FL product fluorescence interference, cell-free; AID 743455; shares compounds with sPLA2-III inh; 240 tested, under 10 active;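 active = IC50 at or below 10 µM; inactive = IC50 above 10 µM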
Active calls of the source: *; nt = no result shown. Rule as the data show it, unless noted: active = inhibition above about 11%; inactive = the rest.

SMILES	sPLA2-III inh	Arr AP2 block	PLC-gamma1 inh	proCasp3 act	proCasp7 act	PLCb3 inh	PLCgamma1 ctr	PLCbeta3 conf	others
Cn1c(=O)c(C(=O)NNC(=O)c2ccccc2Br)c(O)c2ccccc21	30*	56*	-2	-3	4	-14	nt	nt	Arr AP2 CP1=-7;GST GSH counter=4;hGIII sPLA2 conf=2;535nm interf=4
O=C(CCC(=O)Nc1ccccc1Cl)NNC(=O)Nc1cccc([N+](=O)[O-])c1	-12	16	0	2	9	-6	nt	nt
O=C(CN(Cc1cccs1)S(=O)(=O)c1ccc(S(=O)(=O)N2CCCCC2)cc1)Nc1ccccc1	21*	102*	4	4	-3	1	nt	nt	Arr AP2 CP1=-2;GST GSH counter=3;hGIII sPLA2 conf=-2;535nm interf=0
O=C(CNS(=O)(=O)c1ccccc1)OCC(=O)c1c[nH]c2ccccc12	-20	76*	-9	-7	5	-14	nt	nt	Arr AP2 CP1=9;GST GSH counter=-6
Cc1ccc(-n2nnnc2SCC(=O)NCC2(N3CCOCC3)CCCCC2)cc1	-11	-3	9.7*	nt	nt	-10	-8	-1
O=C(Cc1ccc(Cl)cc1)NC1CCCN(Cc2ccccc2F)C1 (stereo not drawn)	4	-12	12*	-1	-2	-2	-3	2
Cc1ccc[n+](/C(=C\C(=C=[N-])C#N)C(=O)c2ccc(Cl)cc2)c1	4	-3	9.7*	2	11	6	2	6
O=C(Nc1cccc(F)c1)c1cc(S(=O)(=O)N2CCOCC2)ccc1N1CCCC1	nt	29	nt	6	-6	nt	nt	nt	Arr AP2 CP1=-4;GST GSH counter=-2
O=C(Cc1ccc(NC(=O)C2CCCN(C(=O)C3CCCC3)C2)cc1)Nc1ccc(C(=O)N2CCOCC2)cc1 (stereo not drawn)	-3	27	4	nt	nt	5	nt	nt
Nn1c(SCc2ccc(Br)cc2)nnc1-c1n[nH]c2c1CCC2	-2	nt	2	nt	nt	5	nt	nt
O=C1c2cccnc2C(=O)N1c1cccc([N+](=O)[O-])c1	2	4	16*	-8	-2	0	-2	-3
O=C(N[C@H](Cc1ccccc1)C(=O)NC1CCCCC1)[C@H]1O[C@@H](n2ccc(=O)[nH]c2=O)[C@H](O)[C@@H]1O	-2	nt	0	nt	nt	0	nt	nt
CCOc1ccc(-n2c(SCC(=O)Nc3ccccc3-c3ccccc3)nnc2-c2ccccc2)cc1	-14	nt	3	nt	nt	1	nt	nt
Cc1cc(=O)n(CC(=O)O)c2ccccc12	3	0	6	6	7	2	nt	nt
Cc1cccc(C)c1NC(=O)C(c1cc2ccccc2o1)N1CCC(c2ccccc2)CC1 (stereo not drawn)	-1	nt	1	nt	nt	1	nt	nt
O=c1[nH]n(-c2ccc(Cl)cc2)c(=O)c(Cl)c1Cl	-1	7	9.8*	2	-9	3	-8	-7
O=S1(=O)c2c(cccc2N2CCC[C@@H]2CO)OCCCN1C1CC1	-3	nt	-1	nt	nt	-1	nt	nt
CCN(CC)S(=O)(=O)c1ccc(NC(=O)COC(=O)CCc2cc(OC)c(OC)c(OC)c2)cc1	-30	23	8	-1	15	11*	-3	-3
COc1ccc(NC(=O)CC2C(=O)N(C)C(=S)N2Cc2ccco2)cc1 (stereo not drawn)	-29	5	2	6	1	3	nt	nt
O=C(NC1CCCCN(Cc2cccc(C(F)(F)F)c2)C1=O)c1cccc([N+](=O)[O-])c1 (stereo not drawn)	4	nt	-1	nt	nt	-6	nt	nt
CC(C)C[C@H](NC(=O)c1nc[nH]c1C(=O)N1CCN(C(=O)OC(C)(C)C)CC1)C(=O)OCc1ccccc1	-26	9	10*	-2	-16	5	3	4
Nc1[nH]c(C(=O)c2ccccc2)c(-c2ccc(Cl)c(F)c2)c1C(=O)c1c[nH]c2ccccc12	-5	nt	-3	nt	nt	-6	nt	nt
COc1ccc(NC(=O)c2cccc3ccccc23)cc1	-4	-1	9.9*	-1	-3	-4	-8	-4
S=C(Nc1ccccc1)Nc1nc2ccccc2n1CCOc1ccc(Cl)cc1	5	-4	2	-4	-6	0	nt	nt
CN(C)c1ccc(/C=N\Nc2nc(-c3ccccc3)cc(=O)[nH]2)cc1	20*	102*	-23	0	-3	-25	nt	nt	Arr AP2 CP1=-2;GST GSH counter=-2;hGIII sPLA2 conf=7;535nm interf=2
SMILES	sPLA2-III inh	Arr AP2 block	PLC-gamma1 inh	proCasp3 act	proCasp7 act	PLCb3 inh	PLCgamma1 ctr	PLCbeta3 conf	others
CCCn1c(NC(=S)Nc2ccccc2)nc2ccccc21	37*	63*	-15	3	-10	-17	nt	nt	Arr AP2 CP1=-14;GST GSH counter=4;hGIII sPLA2 conf=48*;535nm interf=6;535nm interf DR=>122
COc1cccc(C(=O)Nc2cc3c(cc2N2CCOCC2)n(C)c(=O)n3C)c1	-4	8	-3	-6	-11	-6	nt	nt	Arr AP2 CP1=6;GST GSH counter=-5
CCc1ccc(CCNC(=O)OC2CCC23CCC(c2ccccc2)CC3)cc1 (stereo not drawn)	-6	nt	-1	nt	nt	0	nt	nt
O=C(NCc1n[nH]c(=S)n1-c1cccc(C(F)(F)F)c1)c1ccc(S(=O)(=O)N2CCCCC2)cc1	9	-5	12*	-6	-19	3	1	-4
O=S(=O)(CS(=O)(=O)c1ccc(Br)cc1)c1ccc(Br)cc1	4	nt	27*	nt	nt	0	21*	1
Cc1ccccc1NC(=S)c1nc2ccccc2[nH]1	45*	23	10*	10	6	3	0	1	hGIII sPLA2 conf=31*;535nm interf=3;535nm interf DR=>122
O=C(Nc1ccccc1)c1cc(C2CCCCN2S(=O)(=O)c2ccccc2)on1 (stereo not drawn)	-9	nt	10*	nt	nt	6	-3	-2
CC(=O)NC(CCS(C)(=O)=O)C(=O)Nc1cc(C)on1 (stereo not drawn)	1	0	10*	2	1	5	-37	1
